For data set [1], the target named is T1, Prostaglandin D2 receptor 2 (Homo sapiens, UniProt Q9Y5Y4).
T1 sequence (Q9Y5Y4 whole entry): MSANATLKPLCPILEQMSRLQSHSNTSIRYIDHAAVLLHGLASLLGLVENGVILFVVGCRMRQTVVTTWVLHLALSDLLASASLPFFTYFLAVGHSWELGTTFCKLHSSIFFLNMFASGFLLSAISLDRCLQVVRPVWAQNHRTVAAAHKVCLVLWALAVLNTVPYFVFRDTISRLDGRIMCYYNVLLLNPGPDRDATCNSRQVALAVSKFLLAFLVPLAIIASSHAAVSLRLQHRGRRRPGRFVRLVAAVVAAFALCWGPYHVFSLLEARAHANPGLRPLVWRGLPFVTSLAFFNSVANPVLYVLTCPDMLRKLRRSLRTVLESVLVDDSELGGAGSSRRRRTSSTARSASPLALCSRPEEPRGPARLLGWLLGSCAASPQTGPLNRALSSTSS
The data set can be described thus: Displacement of [3H]-PGD2 from human CRTh2 receptor expressed in HEK293 cells. Format: cell-based. (Loss of bound radioactivity is the signal in a displacement assay; it reports binding, not function.)

Data set [2] deals with T1, Prostaglandin D2 receptor 2. In words: Antagonist activity at human CRTh2 receptor expressed in HEK293 cells assessed as inhibition of PGD2-induced calcium flux by FLIPR assay. Format: functional, cell-based. A general note: Calcium assays in cells follow changes in intracellular calcium, usually with a dye or a luminescent sensor.
Data set [3] shares this target. The data set can be described thus: Displacement of [3H]-PGD2 from human CRTh2 receptor expressed in HEK293 cells in presence of 0.5% human serum albumin. Format: cell-based.
The target in data set [4] is T2, Prostaglandin D2 receptor (Homo sapiens, UniProt Q13258).
T2 sequence (Q13258 whole entry): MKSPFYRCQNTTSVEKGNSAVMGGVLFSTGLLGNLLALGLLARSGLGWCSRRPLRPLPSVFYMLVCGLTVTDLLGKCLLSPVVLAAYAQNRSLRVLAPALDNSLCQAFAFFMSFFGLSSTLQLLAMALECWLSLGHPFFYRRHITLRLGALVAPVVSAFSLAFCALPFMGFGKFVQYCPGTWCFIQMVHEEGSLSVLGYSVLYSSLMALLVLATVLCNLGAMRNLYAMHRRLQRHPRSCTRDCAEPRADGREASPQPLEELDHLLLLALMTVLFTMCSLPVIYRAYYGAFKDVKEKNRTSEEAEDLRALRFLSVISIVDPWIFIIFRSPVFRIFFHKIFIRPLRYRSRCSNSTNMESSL
In words: Displacement of [3H]-PGD2 from human DP1 receptor expressed in CHO cells. Format: cell-based.

Data set [5] addresses T3, Thromboxane A2 receptor (Homo sapiens, UniProt P21731).
T3 sequence (P21731 whole entry): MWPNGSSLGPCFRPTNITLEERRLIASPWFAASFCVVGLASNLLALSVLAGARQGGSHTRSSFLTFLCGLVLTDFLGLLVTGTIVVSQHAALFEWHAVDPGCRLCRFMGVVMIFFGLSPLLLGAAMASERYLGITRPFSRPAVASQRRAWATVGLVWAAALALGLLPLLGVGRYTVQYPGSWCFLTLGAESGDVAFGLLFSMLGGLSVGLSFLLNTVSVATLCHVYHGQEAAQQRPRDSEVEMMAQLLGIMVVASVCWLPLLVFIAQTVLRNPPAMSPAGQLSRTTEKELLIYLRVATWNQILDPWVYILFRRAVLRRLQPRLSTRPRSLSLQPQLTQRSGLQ
In words: Antagonist activity at human TP receptor by FLIPR assay. Format: functional.

Data set [6] in a line: Lipophilicity, log D of the compound at pH 7.4. The conditions noted are these: buffer. Format: physicochemical.
Data set [7] is described as follows: Solubility of the compound in 0.1 M HCl. Format: physicochemical. The note with it: buffer.
Data set [8] is described as follows: Solubility of the compound in phosphate buffer at pH 7. Format: physicochemical.
Data set [9] in a line: Solubility of the compound in Tris buffer at pH 9. Format: physicochemical.
Data set [10] can be described thus: Stability of the compound in simulated gastric fluid assessed as compound remaining after 1 hr. The conditions noted are these: read-out: Stability. Format: physicochemical. The procedure, abridged: (§1)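 Compound incubated in simulated gastric fluid for 1 h or simulated intestinal fluid for 4 h; unchanged parent recovered quantified by LC-MS, expressed as % parent remaining.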

Data set [11] can be described thus: Stability of the compound in simulated intestinal fluid assessed as compound remaining after 4 hrs. Format: physicochemical. The note with it: read-out: Stability. In outline:
as §1

Data set [12] in a line: Metabolic stability of the compound in human plasma assessed as compound remaining after 4 hrs. The conditions noted are these: read-out: Stability. Format: ADME, cell-free.
A short description of data set [13]: Intrinsic clearance in rat liver microsomes assessed per mg protein. Format: ADME, Microsome. The note with it: read-out: CLH. (Liver microsomes are vesicles of endoplasmic reticulum, rich in cytochrome P450 enzymes.)
The nature of data set [14]: Intrinsic clearance in rat hepatocytes assessed per 10^6 cells. Format: ADME, cell-based, Hepatocyte. The note with it: read-out: CLH.
In data set [15] the target is Cytochrome P450 2D6 (Homo sapiens, UniProt P10635). In words: Inhibition of CYP2D6. Format: ADME.
The target in data set [16] is T4, Cytochrome P450 3A4 (Homo sapiens, UniProt P08684). The data set can be described thus: Inhibition of CYP3A4 using midazolam as substrate. Format: ADME.
For data set [17], the target named is T4, Cytochrome P450 3A4. In words: Inhibition of CYP3A4 using testosterone as substrate. Format: ADME.
For data set [18], the target named is Cytochrome P450 2C9 (Homo sapiens, UniProt P11712). The data set can be described thus: Inhibition of CYP2C9. Format: ADME.
Data set [19] in a line: AUC in Wistar rat at 10 mg/kg, po. Format: ADME, organism-based. Also on record: dose 10 mg/kg, route oral. The note with it: plasma. The procedure, abridged:
(§2)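 Male Wistar rats, 3 animals per experiment; intravenous dose 1 mg/kg and oral dose 10 mg/kg, each given as a solution.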

Data set [20] can be described thus: Clearance in Wistar rat at 1 mg/kg, iv and 10 mg/kg, po. Format: ADME, organism-based. The conditions noted are these: in vivo. In outline: as §2
Data set [21] can be described thus: Volume of distribution at steady state in Wistar rat at 1 mg/kg, iv and 10 mg/kg, po. Format: ADME, organism-based. The note with it: in vivo, read-out: Vdss. The procedure, abridged: as §2
Data set [22] is described as follows: Half life in Wistar rat at 1 mg/kg, iv and 10 mg/kg, po. Format: ADME, organism-based. The conditions noted are these: in vivo. The procedure, abridged: as §2
Data set [23] in a line: Oral bioavailability in Wistar rat at 10 mg/kg. The conditions noted are these: in vivo. Format: ADME, organism-based. In outline:
as §2

A short description of data set [24]: Intrinsic clearance in human liver microsomes assessed per mg protein. Format: ADME, Microsome. The note with it: read-out: CLH.

≈ marks a conversion by molar mass, not a printed value. Some results are limits rather than exact numbers.

T4 sequence (P08684 whole entry): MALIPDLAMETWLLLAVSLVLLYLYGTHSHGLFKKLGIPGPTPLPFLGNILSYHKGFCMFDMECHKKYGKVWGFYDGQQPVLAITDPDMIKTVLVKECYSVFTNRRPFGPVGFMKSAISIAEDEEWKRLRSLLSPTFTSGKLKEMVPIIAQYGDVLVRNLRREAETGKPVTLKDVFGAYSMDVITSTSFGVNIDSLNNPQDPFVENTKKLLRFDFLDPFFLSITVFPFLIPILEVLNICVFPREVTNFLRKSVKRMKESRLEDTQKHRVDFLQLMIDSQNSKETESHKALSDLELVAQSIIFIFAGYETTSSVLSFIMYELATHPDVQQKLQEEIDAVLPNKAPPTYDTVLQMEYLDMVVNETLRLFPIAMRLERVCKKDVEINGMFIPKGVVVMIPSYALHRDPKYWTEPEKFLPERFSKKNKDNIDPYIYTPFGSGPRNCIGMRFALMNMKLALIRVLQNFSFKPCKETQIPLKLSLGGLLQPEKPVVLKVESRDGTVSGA
Chain of Cytochrome P450 2D6 (P10635 whole entry): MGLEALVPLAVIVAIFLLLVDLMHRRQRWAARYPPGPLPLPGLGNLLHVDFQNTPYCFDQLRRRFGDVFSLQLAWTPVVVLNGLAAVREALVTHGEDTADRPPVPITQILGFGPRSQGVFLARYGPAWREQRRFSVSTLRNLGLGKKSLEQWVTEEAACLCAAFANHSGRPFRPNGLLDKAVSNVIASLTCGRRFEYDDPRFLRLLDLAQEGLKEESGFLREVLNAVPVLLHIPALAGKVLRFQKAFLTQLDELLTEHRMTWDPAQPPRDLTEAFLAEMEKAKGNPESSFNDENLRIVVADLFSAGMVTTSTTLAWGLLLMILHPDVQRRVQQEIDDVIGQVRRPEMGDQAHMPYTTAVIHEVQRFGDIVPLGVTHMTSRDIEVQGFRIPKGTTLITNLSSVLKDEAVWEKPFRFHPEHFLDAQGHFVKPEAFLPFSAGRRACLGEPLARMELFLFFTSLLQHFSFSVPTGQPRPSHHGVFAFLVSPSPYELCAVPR
Chain of Cytochrome P450 2C9 (P11712 whole entry): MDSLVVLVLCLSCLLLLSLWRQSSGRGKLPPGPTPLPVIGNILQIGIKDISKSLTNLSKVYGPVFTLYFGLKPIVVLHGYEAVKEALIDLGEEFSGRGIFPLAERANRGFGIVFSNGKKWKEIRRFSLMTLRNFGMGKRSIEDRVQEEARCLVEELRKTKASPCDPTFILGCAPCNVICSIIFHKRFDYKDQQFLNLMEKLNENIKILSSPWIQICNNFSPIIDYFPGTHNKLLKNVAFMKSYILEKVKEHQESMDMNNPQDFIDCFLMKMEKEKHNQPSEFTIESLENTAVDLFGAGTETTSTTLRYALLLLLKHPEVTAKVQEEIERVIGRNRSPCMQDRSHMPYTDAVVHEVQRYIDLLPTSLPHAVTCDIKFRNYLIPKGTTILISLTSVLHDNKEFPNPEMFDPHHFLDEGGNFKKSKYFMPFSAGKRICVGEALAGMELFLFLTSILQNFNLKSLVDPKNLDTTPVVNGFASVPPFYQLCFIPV

By IC50 is commonly meant the point on the concentration scale where inhibition reaches its midpoint. The logD is lipophilicity at a set pH, counting ionised and neutral species. A high value points to a more lipophilic compound. As a reminder, the solubility is the concentration that dissolves in the medium under given conditions. Lower therefore signals a poorly soluble substance. As usually defined, the AUC is concentration integrated over time. By half-life is commonly meant the time needed for the level to fall by half in the phase considered. The term bioavailability denotes the share of a dose that reaches the circulation, judged against a reference dose that is usually intravenous. Read a low bioavailability as poor availability. `COc1ccc(C(C)=O)cc1CSc1nc2ccccc2n1CC(=O)O`: the IC50 in data set [1] is 0.008 µM; in data set [2], 0.025 µM; in data set [3], 0.002 µM; in [4], over 10 µM; in [5], over 25 µM; in [15] it was over 50 µM. Moreover, the IC50 was 37 µM in [16], over 50 µM in data set [17] and 24 µM in data set [18]. Further, the logD in [6] was -1.1. Moreover, the solubility is 575 µg/mL (≈ 1550 µM) in [7], 602 µg/mL (≈ 1630 µM) in [8] and 583 µg/mL (≈ 1570 µM) in data set [9]. In addition, the remaining at 1 h in data set [10] is 92%. For the same molecule, the remaining at 4 h in [11] and in [12] was 100% in each case. For the same molecule, in data set [13], the microsomal CLint turned out to be 17 µL/min/mg. In addition, the hepatocyte CLint in data set [14] is 10 µL/min/1e6 cells. In data set [19], the AUC turned out to be 2360 ng·h/mL. In data set [20], this molecule yielded a clearance of 20 mL/min/kg. Further, in data set [21], the Vd came to 1.1 L/kg. In data set [22], this molecule had a half-life of 2.5 h. In addition, the bioavailability in data set [23] was 27%.

Take `COc1ccc(C(C)=O)cc1CSc1nc2cc(F)ccc2n1CC(=O)O`: the IC50 is 0.002 µM in [1]; 0.005 µM in data set [2]; 0.014 µM in [3]; over 10 µM in [4]; over 25 µM in data set [5]; over 50 µM in data set [15]. Besides, the IC50 in data set [16] was 10 µM; in data set [17], 15 µM; in data set [18] it was over 50 µM. Further, in data set [6], the logD was -0.8. For the same molecule, the solubility turned out to be 484 µg/mL (≈ 1250 µM) in data set [7], 399 µg/mL (≈ 1030 µM) in data set [8] and 583 µg/mL (≈ 1500 µM) in data set [9]. Also, the remaining at 1 h in [10] is 95%. In addition, the remaining at 4 h in [11] and in data set [12] was 100% each time. For the same molecule, the microsomal CLint in [13] came out at 60 µL/min/mg; in [24] it was 13 µL/min/mg. Besides, in [14], the hepatocyte CLint was determined as 20 µL/min/1e6 cells. The molecule further had an AUC in data set [19] of 919 ng·h/mL. Besides, the clearance in [20] was determined as 36 mL/min/kg. The Vd in data set [21] came out at 1.2 L/kg. In [22], this molecule showed a half-life of 0.9 h. This molecule also came in with a bioavailability in [23] of 19%.

Regarding `CCCCNC(=O)c1ccc(OC)c(CSc2nc3cc(F)ccc3n2CC(=O)O)c1`, the half-inhibitory concentration (IC50) in [1] is 0.016 µM; in data set [2], 0.015 µM; in data set [3] it was 0.081 µM; in [4], over 10 µM; in data set [15], over 50 µM; in data set [16], 4 µM. Also, the IC50 in data set [17] came to 7 µM; in data set [18] it was 6 µM. In [6], this molecule showed a logD of 0.1. Further, the solubility was 670 µg/mL (≈ 1500 µM) in data set [7], 719 µg/mL (≈ 1610 µM) in [8] and over 750 µg/mL in data set [9]. For the same molecule, the remaining at 1 h in [10] is 94%. Besides, the remaining at 4 h was 78% in data set [11] and 100% in data set [12]. The microsomal CLint in [13] worked out at 60 µL/min/mg; in data set [24], 7 µL/min/mg. The hepatocyte CLint in data set [14] amounted to 6 µL/min/1e6 cells.

Values taken from ChEMBL document CHEMBL2046289, “Novel 2-(2-(benzylthio)-1H-benzo[d]imidazol-1-yl)acetic acids: discovery and hit-to-lead evolution of a selective CRTh2 receptor antagonist chemotype” (Bioorg Med Chem Lett, 2012).
